Results reported in PubChem BioAssay AID651651 (Broad Institute, 2012).
Calls of active or inactive are those of the source.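 The calls were made as follows: active = signal-lowering compounds whose fitted half-effect concentration is no more than twice the top tested dose; inconclusive = flat curve with 30 to 70% inhibition, or poor fit; inactive = the rest.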

Test: quencher artefacts in RAD54 branch migration readout – biochemical, Cy5 label, cherry-picked samples, artefact control for RAD54 inhibitor project, dose response (AID 651651)
Conditions: Cy5 DNA fluorescence quench counter-screen; series mostly up to 50 µM
In short: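 assay system = human RAD54 enzyme | quantity = 30 nM RAD54 in the enzyme mix | buffer or medium = 25 mM Tris pH 7.5, 3 mM MgCl2, 2 mM ATP | also added = branched DNA substrate labelled with Cy5 and BHQ quencher | doses = pinned compound dose series | timing = 60 min reaction, room temperature | signal = fluorescence of the Cy5-labelled DNA substrate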

SMILES	outcome
COc1ccc(CN(C)C[C@@H]2Oc3ccc(NC(=O)NC(C)C)cc3C(=O)N([C@H](C)CO)C[C@H]2C)cc1	inactive
CC(C)NC(=O)Nc1ccc2c(c1)C(=O)N([C@H](C)CO)C[C@@H](C)[C@H](CN(C)S(=O)(=O)c1ccc(Cl)cc1)O2	inactive
COc1ccc(CN(C)C[C@@H]2Oc3ccc(NC(=O)Nc4ccc5c(c4)OCO5)cc3C(=O)N([C@@H](C)CO)C[C@H]2C)cc1	inactive
O=C(C[C@@H]1C[C@H]2c3cc(NC(=O)CC4CC4)ccc3O[C@H]2[C@@H](CO)O1)NCc1ccc(Cl)cc1	inactive
COc1cccc(S(=O)(=O)N2CCCCN3[C@@H](CO)[C@H](c4ccc(C#CCC(C)C)cc4)[C@@H]3C2)c1	inactive
COc1ccc(S(=O)(=O)N(C)C[C@@H]2Oc3ccc(NC(=O)Nc4ccccc4)cc3CC(=O)N([C@@H](C)CO)C[C@@H]2C)cc1	inactive
C[C@H]1CN([C@@H](C)CO)C(=O)Cc2cc(NC(=O)Nc3cccc4ccccc34)ccc2O[C@H]1CN(C)S(=O)(=O)c1ccc(Cl)cc1	inactive
CO[C@@H]1CN(C)C(=O)c2cc(NC(C)=O)ccc2OC[C@H](C)N(Cc2ccccc2C(=O)O)C[C@@H]1C	inactive
CN(C)c1ccc2c(c1)[C@@H]1C[C@H](CC(=O)NCCN3CCCCC3)O[C@H](CO)[C@@H]1O2	inactive
CN(C)c1ccc2c(c1)[C@@H]1C[C@@H](CC(=O)NCCN3CCCCC3)O[C@H](CO)[C@@H]1O2	inactive
C/C=C/c1ccc([C@@H]2[C@@H](CO)N3CCCCN(C(=O)Nc4ccc(F)cc4)C[C@H]23)cc1	inactive
CN1CCN(C(=O)C[C@H]2C[C@@H]3c4cc(NC(=O)Cc5ccncc5)ccc4O[C@@H]3[C@@H](CO)O2)CC1	inactive
C[C@H]1CN([C@@H](C)CO)C(=O)Cc2cc(NC(=O)Nc3cccc4ccccc34)ccc2O[C@H]1CN(C)S(=O)(=O)c1ccc(F)cc1	inactive
COc1ccccc1CNC(=O)C[C@@H]1C[C@@H]2c3cc(NC(=O)CN(C)C)ccc3O[C@@H]2[C@@H](CO)O1	inactive
Cc1noc(C)c1NC(=O)N(C)C[C@H]1Oc2c(NC(=O)Nc3ccc(C(F)(F)F)cc3)cccc2C(=O)N([C@@H](C)CO)C[C@H]1C	inactive
CO[C@@H]1CN(C)C(=O)c2ccc(NC(C)=O)cc2OC[C@@H](C)N(C(=O)c2ccccn2)C[C@H]1C	inactive
COc1ccc(S(=O)(=O)Nc2ccc3c(c2)[C@@H]2C[C@H](CC(=O)NCC4CC4)O[C@H](CO)[C@@H]2O3)cc1	inactive
Cc1noc(C)c1NC(=O)Nc1ccc2c(c1)C(=O)N([C@H](C)CO)C[C@H](C)[C@H](CN(C)S(C)(=O)=O)OCCCC[C@H](C)O2	inactive
C[C@@H]1CN([C@H](C)CO)C(=O)c2cc(NC(=O)Nc3ccc4c(c3)OCO4)ccc2O[C@H]1CN(C)C(=O)Nc1cccc2ccccc12	inactive
COc1ccc(S(=O)(=O)N(C)C[C@@H]2Oc3ccc(NC(=O)NC(C)C)cc3CC(=O)N([C@@H](C)CO)C[C@@H]2C)cc1	inactive
Cc1ccc(S(=O)(=O)N(C)C[C@@H]2Oc3ccc(NC(=O)Nc4c(C)noc4C)cc3CC(=O)N([C@@H](C)CO)C[C@@H]2C)cc1	inactive
COCC(=O)Nc1ccc2c(c1)[C@H]1C[C@@H](CC(=O)NCc3ccccc3F)O[C@H](CO)[C@H]1O2	inactive
CN(C)c1ccc2c(c1)[C@@H]1C[C@@H](CC(=O)NCc3cc(F)ccc3F)O[C@H](CO)[C@@H]1O2	inactive
COc1ccc(CN(C)C[C@@H]2Oc3ccc(NC(=O)Nc4ccc(OC)cc4)cc3C(=O)N([C@H](C)CO)C[C@H]2C)cc1	inactive
CN(C)c1ccc2c(c1)[C@H]1C[C@H](CC(=O)NCCN3CCCCC3)O[C@@H](CO)[C@H]1O2	inactive
COc1ccc(CN(C)C[C@@H]2Oc3ccc(NC(=O)Nc4ccccc4)cc3C(=O)N([C@@H](C)CO)C[C@H]2C)cc1	inactive
COc1ccc(NC(=O)Nc2ccc3c(c2)CC(=O)N([C@H](C)CO)C[C@H](C)[C@H](CN(C)S(=O)(=O)c2ccc(OC)cc2)O3)cc1	inactive
CN(C)CC(=O)Nc1ccc2c(c1)[C@@H]1C[C@H](CC(=O)NC3CCCCC3)O[C@@H](CO)[C@@H]1O2	inactive
COc1ccc(CN(C)C[C@@H]2Oc3ccc(NC(=O)Nc4ccc5c(c4)OCO5)cc3C(=O)N([C@H](C)CO)C[C@H]2C)cc1	inactive
